Test results from ChEMBL document CHEMBL1141933 (J Med Chem, 2005).

Key:
Plasmodium falciparum [1] = test: Effective dose against chloroquine-resistant, pyrimethamine-resistant, mefloquine-sensitive Plasmodium falciparum W2; type: functional; details: read-out: ED50 (the source's name)
In short: (§1)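 Asynchronous blood-stage culture (0.5% parasitemia, 0.5% hematocrit) in RPMI-1640 with 20% heat-inactivated human A+ plasma, human A+ erythrocytes. Compound added from DMSO, 48 h at 37 C under 5% CO2/5% O2/90% N2. [8-3H]hypoxanthine then added for a further 24 h and uptake counted. Uninfected-RBC background subtracted; DMSO vehicle = 100% growth. ED50 by linear regression, mean of at least two runs.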

[2] = molecular target: Protein farnesyltransferase (Rattus norvegicus, UniProt Q02293+Q04631); test: Inhibition of biotinylated lamin B peptide farnesylation by rat farnesyltransferase; type: protein-complex assay
[3] = molecular target: T1, Protein farnesyltransferase (PFT) (Plasmodium falciparum, UniProt Q5EI73+Q5EI74); test: Inhibition of biotinylated lamin B peptide farnesylation by Plasmodium falciparum farnesyltransferase; type: protein-complex assay
T1 sequence (Q5EI73 whole entry): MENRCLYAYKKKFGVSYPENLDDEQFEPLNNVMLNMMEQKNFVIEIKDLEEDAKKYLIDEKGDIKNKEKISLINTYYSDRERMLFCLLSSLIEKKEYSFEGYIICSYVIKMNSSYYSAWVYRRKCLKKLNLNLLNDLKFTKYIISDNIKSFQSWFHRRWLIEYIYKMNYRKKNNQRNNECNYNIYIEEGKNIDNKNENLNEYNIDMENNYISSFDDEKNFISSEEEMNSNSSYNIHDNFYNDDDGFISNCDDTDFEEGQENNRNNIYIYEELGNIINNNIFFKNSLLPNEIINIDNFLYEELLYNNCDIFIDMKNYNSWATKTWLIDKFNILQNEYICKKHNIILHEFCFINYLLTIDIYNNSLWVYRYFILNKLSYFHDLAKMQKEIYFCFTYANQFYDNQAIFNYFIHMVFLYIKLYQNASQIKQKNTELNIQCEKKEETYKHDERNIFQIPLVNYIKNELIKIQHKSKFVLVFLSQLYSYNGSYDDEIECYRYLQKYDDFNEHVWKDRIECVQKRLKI
T1 sequence (Q5EI74 whole entry): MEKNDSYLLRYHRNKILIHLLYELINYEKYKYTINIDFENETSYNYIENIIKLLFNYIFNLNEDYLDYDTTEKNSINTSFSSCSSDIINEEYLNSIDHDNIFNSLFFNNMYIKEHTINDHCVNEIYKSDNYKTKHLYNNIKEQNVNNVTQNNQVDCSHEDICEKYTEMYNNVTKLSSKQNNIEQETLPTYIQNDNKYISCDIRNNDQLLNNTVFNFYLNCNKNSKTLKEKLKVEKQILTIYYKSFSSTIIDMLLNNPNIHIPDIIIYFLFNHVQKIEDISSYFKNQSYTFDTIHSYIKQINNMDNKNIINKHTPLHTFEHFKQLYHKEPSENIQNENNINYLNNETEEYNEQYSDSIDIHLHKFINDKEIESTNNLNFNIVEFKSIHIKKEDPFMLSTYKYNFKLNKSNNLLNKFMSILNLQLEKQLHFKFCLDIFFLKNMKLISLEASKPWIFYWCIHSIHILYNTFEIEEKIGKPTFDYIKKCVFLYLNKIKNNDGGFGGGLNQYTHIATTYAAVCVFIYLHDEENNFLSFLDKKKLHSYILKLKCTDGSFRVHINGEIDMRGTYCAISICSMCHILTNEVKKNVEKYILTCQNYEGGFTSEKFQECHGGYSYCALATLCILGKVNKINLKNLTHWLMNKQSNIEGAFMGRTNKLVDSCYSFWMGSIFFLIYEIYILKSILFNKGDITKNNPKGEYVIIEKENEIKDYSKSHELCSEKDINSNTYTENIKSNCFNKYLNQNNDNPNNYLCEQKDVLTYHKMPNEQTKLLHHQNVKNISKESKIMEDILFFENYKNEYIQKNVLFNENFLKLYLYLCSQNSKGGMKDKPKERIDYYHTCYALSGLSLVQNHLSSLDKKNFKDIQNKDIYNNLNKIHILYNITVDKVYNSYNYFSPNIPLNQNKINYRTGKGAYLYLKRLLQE

Plasmodium falciparum [4] = test: Effective dose against chloroquine-resistant, pyrimethamine-resistant, mefloquine-sensitive Plasmodium falciparum K1; type: functional; details: read-out: ED50 (the source's name); in short: as §1
Plasmodium falciparum [5] = test: Effective dose against chloroquine-sensitive, pyrimethamine-sensitive, mefloquine-sensitive Plasmodium falciparum 3D7; type: functional; details: read-out: ED50 (the source's name)
In short: (§2)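 Asynchronous culture in human A+ erythrocytes at 0.5% parasitemia and 0.5% hematocrit, in RPMI-1640 with 20% heat-inactivated human A+ plasma. Compound added in DMSO; 48 h at 37 C under 5% CO2/5% O2/90% N2. [8-3H]hypoxanthine added for a further 24 h, then incorporation counted. Uninfected-RBC background subtracted; DMSO = 100% growth. ED50 by linear regression; ≥2 tests, mean.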

Plasmodium falciparum [6] = test: Effective dose against chloroquine-resistant, pyrimethamine-resistant, mefloquine-resistant Plasmodium falciparum Dd2; type: functional; details: read-out: ED50 (the source's name); in short: as §1
Plasmodium falciparum [7] = test: Effective dose against chloroquine-sensitive, pyrimethamine-sensitive, mefloquine-sensitive Plasmodium falciparum HB3; type: functional; details: read-out: ED50 (the source's name); in short: as §2
Plasmodium falciparum [8] = test: Effective dose against Plasmodium falciparum 3D7; type: functional; details: read-out: ED50 (the source's name); in short: as §2
Plasmodium falciparum [9] = test: Effective dose against Plasmodium falciparum; type: functional; details: read-out: ED50 (the source's name)

Structure (SMILES) | IC50 [2] [nM] | IC50 [3] [nM] | EC50 (Plasmodium falciparum [8]) [nM] | EC50 (Plasmodium falciparum [9]) [nM] | EC50 (Plasmodium falciparum [1]) [nM] | EC50 (Plasmodium falciparum [4]) [nM] | EC50 (Plasmodium falciparum [5]) [nM] | EC50 (Plasmodium falciparum [6]) [nM] | EC50 (Plasmodium falciparum [7]) [nM]
C=C(C)CN(C1Cc2cc(C#N)ccc2N(Cc2cncn2C)C1)S(=O)(=O)c1cn(C)cn1 (configuration not stated) | 0.7 | 0.6 |  |  | 21 | 15 | 7 | 10 | 12
Cn1cnc(S(=O)(=O)N(Cc2ccccc2)C2Cc3cc(C#N)ccc3N(Cc3cncn3C)C2)c1 (configuration not stated) | 1.2 | 0.6 |  |  | 14 | 9 | 5 | 8 | 10
Cn1cnc(S(=O)(=O)N(CC(=O)OC(C)(C)C)C2Cc3cc(C#N)ccc3N(Cc3cncn3C)C2)c1 (configuration not stated) | 1.2 | 0.9 |  |  |  | 20 | 5 | 6 | 7
Cn1cncc1CN1CC(N(Cc2ccccn2)S(=O)(=O)c2ccccn2)Cc2cc(C#N)ccc21 (configuration not stated) | 3.8 | 2.8 | 51 |  |  |  |  |  | 
C=C(Br)CN(C1Cc2cc(C#N)ccc2N(Cc2cncn2C)C1)S(=O)(=O)c1cn(C)cn1 (configuration not stated) | 0.8 | 0.4 |  |  | 14 | 10 | 6 | 10 | 10
Cn1cnc(S(=O)(=O)N(CC(=O)NC(C)(C)C)C2Cc3cc(C#N)ccc3N(Cc3cncn3C)C2)c1 (configuration not stated) | 1.5 | 1.2 |  |  | 8 | 7 | 5 | 4 | 7
Cn1cncc1CN1CC(N(CC(=O)NC(C)(C)C)S(=O)(=O)c2cccnc2)Cc2cc(C#N)ccc21 (configuration not stated) | 6 | 25 | 2700 |  |  |  |  |  | 
CCN(CC)CCCC(C)Nc1ccnc2cc(Cl)ccc12 (configuration not stated) [CHLOROQUINE] |  |  |  |  | 125 | 200 | 8 | 78 | 5
NC(=O)N1CCC(CC(=O)N2CCC([C@H]3c4ncc(Br)cc4CCc4cc(Cl)cc(Br)c43)CC2)CC1 [LONAFARNIB] |  | > 250 |  | 3000 |  |  |  |  | 
O[C@H](c1cc(C(F)(F)F)nc2c(C(F)(F)F)cccc12)[C@@H]1CCCCN1 [MEFLOQUINE] |  |  |  |  | 9 | 10 | 24 | 100 | 29
CCc1nc(N)nc(N)c1-c1ccc(Cl)cc1 [PYRIMETHAMINE] |  |  |  |  |  | 25000 | 39 | 16000 | 2
Cn1cncc1[C@@](N)(c1ccc(Cl)cc1)c1ccc2c(c1)c(-c1cccc(Cl)c1)cc(=O)n2C [TIPIFARNIB] |  | 7 |  | 3000 |  |  |  |  | 

The next lines start with results.

IC50 [2] [nM] | IC50 [3] [nM] | EC50 (Plasmodium falciparum [8]) [nM] | EC50 (Plasmodium falciparum [9]) [nM] | Structure (SMILES) | EC50 (Plasmodium falciparum [1]) [nM] | EC50 (Plasmodium falciparum [4]) [nM] | EC50 (Plasmodium falciparum [5]) [nM] | EC50 (Plasmodium falciparum [6]) [nM] | EC50 (Plasmodium falciparum [7]) [nM]
3.4 | 1.5 | 55 |  | Cc1ccccc1CN(C1Cc2cc(C#N)ccc2N(Cc2cncn2C)C1)S(=O)(=O)c1cn(C)cn1 (configuration not stated) |  |  |  |  | 
5 | 8 | > 5000 |  | Cn1cncc1CN1CC(N(CC(=O)NC(C)(C)C)S(=O)(=O)c2nccn2C)Cc2cc(C#N)ccc21 (configuration not stated) |  |  |  |  | 
1000 | 28 | 3000 |  | Cn1cnc(S(=O)(=O)N(Cc2ccc3ccccc3c2Br)C2Cc3cc(C#N)ccc3N(Cc3cncn3C)C2)c1 (configuration not stated) |  |  |  |  | 
7.6 | 42 | > 5000 |  | Cn1cncc1CN1CC(N(CC(=O)NC(C)(C)C)S(=O)(=O)Cc2ccc(F)cc2)Cc2cc(C#N)ccc21 (configuration not stated) |  |  |  |  | 
 | 9 |  | > 5000 | Cn1cncc1C(O)(CN1CCC(C#N)=C(c2cccc3ccccc23)C1)c1ccc(C#N)cc1 (configuration not stated) |  |  |  |  | 
 |  |  | > 5000 | N#Cc1ccc(Cn2cncc2CN[C@H]2CCN(Cc3cccc(Cl)c3)C2=O)cc1 |  |  |  |  | 
 | 1000 |  | 150 | CSCC[C@H](NC(=O)c1ccc(CNCc2cnc[nH]2)cc1-c1ccccc1C)C(=O)OCc1ccccc1 |  |  |  |  | 
 | 5 |  | > 5000 | CCSC[C@H](CC1CCCCC1)NCc1ccc(C(=O)N[C@@H](CCSC)C(=O)O)c(-c2ccccc2C)c1 |  |  |  |  | 
10 | 55 | 3000 |  | Cn1cncc1CN1CC(N(Cc2cc3nsnc3cc2Cl)S(=O)(=O)c2ccccn2)Cc2cc(C#N)ccc21 (configuration not stated) |  |  |  |  | 
3 | 0.8 | 113 |  | Cc1onc(-c2ccccc2)c1CN(C1Cc2cc(C#N)ccc2N(Cc2cncn2C)C1)S(=O)(=O)c1ccccn1 (configuration not stated) |  |  |  |  | 
3.2 | 1.1 | 100 |  | Cn1cnc(S(=O)(=O)N(CC2CCN(C(=O)OC(C)(C)C)CC2)C2Cc3cc(C#N)ccc3N(Cc3cncn3C)C2)c1 (configuration not stated) |  |  |  |  | 
440 | 165 | 2750 |  | Cn1cncc1CN1CC(N(Cc2ccc3ccccc3c2Br)S(=O)(=O)c2ccccn2)Cc2cc(C#N)ccc21 (configuration not stated) |  |  |  |  | 
160 | 1000 | > 5000 |  | Cn1cncc1CN1CC(N(CC(=O)NC(C)(C)C)S(=O)(=O)c2ccncc2)Cc2cc(C#N)ccc21 (configuration not stated) |  |  |  |  | 
1.8 | 1.4 | 85 |  | Cn1cncc1CN1CC(N(CC(=O)NC(C)(C)C)S(=O)(=O)c2ccccn2)Cc2cc(C#N)ccc21 (configuration not stated) |  |  |  |  | 
 | 15 |  | > 20000 | CSCC[C@H](NC(=O)c1ccc(CNCc2c[nH]cn2)cc1-c1ccccc1C)C(=O)O |  |  |  |  | 
